Here are results for four molecules from ChEMBL document CHEMBL2010761, “NO-SSRIs: Nitric Oxide Chimera Drugs Incorporating a Selective Serotonin Reuptake Inhibitor” (ACS Med Chem Lett, 2011).

As usually defined, the half-life is how long it takes for the measured level to halve.

Active and inactive are the calls of the source. No cut-off for these calls is given here.

Data set [1] relates to Brain. Put plainly: Prodrug activation in mouse brain assessed as formation of fluoxetine at 15 mg/kg, ip after 20 mins by LC-MS/MS analysis. Format: organism-based. Further details: dose 15 mg/kg, route intraperitoneal. The conditions noted are these: in vivo.
For data set [2], the system named is Rattus norvegicus. The data set is described as follows: Antidepressant activity in Sprague-Dawley rat assessed as increase in swimming time at 26.5 mg/kg, ip administered 1, 5 and 24 hrs prior test by forced swimming task analysis relative to control. More on the design: dose 26.5 mg/kg. Format: functional, organism-based. An outline of the steps:
(§1)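 Drug was given ip at 24, 5 and 1 h before the 5 min test, which was scored in 60 blocks of 5 s for struggle, swimming and immobility durations. Comparison was against vehicle by ANOVA with Tukey's post hoc test; means ± SEM.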

The subject of data set [3] is Plasma. The data set is described as follows: Prodrug activation in mouse plasma assessed as formation of fluoxetine at 15 mg/kg, ip after 20 mins by LC-MS/MS analysis. Format: organism-based. Further details: dose 15 mg/kg, route intraperitoneal. The conditions noted are these: in vivo.
Data set [4] relates to Rattus norvegicus. The data set is described as follows: Antidepressant activity in Sprague-Dawley rat assessed as change in struggle time at 26.5 mg/kg, ip administered 1, 5 and 24 hrs prior test by forced swimming task analysis relative to control. Format: functional, organism-based. Further details: dose 26.5 mg/kg. The essentials: as §1
Data set [5] concerns the target Sodium-dependent serotonin transporter (Homo sapiens) (UniProt P31645). The data set is described as follows: Inhibition of human SERT-mediated serotonin reuptake in HEK293 cells at 100 nM relative to fluoxetine. It is filed as cell-based. The essentials: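 HEK-293 cells stably transfected with human SERT cDNA were used to measure serotonin reuptake with test compounds at 100 nM. […] Means ± SEM from three separate experiments.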

Data set [6] is described as follows: Half life in PBS at pH 7 to 8 assessed as hydrolysis of compound to fluoxetine at 200 uM by HPLC-UV analysis. It is filed as physicochemical.
The nature of data set [7]: Prodrug activation in PBS at pH 8 assessed as hydrolysis of compound to fluoxetine at 200 uM by HPLC-UV analysis. Conditions: buffer, pH 8, 200 µM.
Data set [8] in a line: Prodrug activation in PBS at pH 7 assessed as hydrolysis of compound to fluoxetine at 200 uM by HPLC-UV analysis. The conditions noted are these: buffer, pH 7, 200 µM.
The nature of data set [9]: Prodrug activation in PBS assessed as production of NO at 500 uM after 30 mins by chemiluminescence assay. The conditions noted are these: buffer, 0.5 h. The essentials: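 Compound (500 μM) was mixed with glutathione-containing PBS in a sealed vessel. NO in the headspace was measured by chemiluminescence after 30 min.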
Data set [10] has as its system Rattus norvegicus. The data set is described as follows: Antidepressant activity in Sprague-Dawley rat assessed as decrease in immobility time at 26.5 mg/kg, ip administered 1, 5 and 24 hrs prior test by forced swimming task analysis relative to control. Format: functional, organism-based. Further details: dose 26.5 mg/kg. The essentials:
as §1

Data set [11] can be described thus: Prodrug activation in PBS at pH 7 to 8 assessed as hydrolysis of compound to fluoxetine at 200 uM after 7 hrs by HPLC-UV analysis. Conditions: buffer, pH 7, 7 h.
Data set [12] can be described thus: Prodrug activation in PBS at pH 7.4 assessed as hydrolysis of compound to fluoxetine at 200 uM by HPLC-UV analysis. The conditions noted are these: buffer, pH 7.4, 200 µM.
Data set [13] relates to Mus musculus. Put plainly: Antiamnesic activity in scopolamine-induced C57BL/6 mouse assessed as aversive memory measuring increase in latency to enter dark area at 2.05 mg/kg, ip administered 20 mins prior training measured after 48 hrs by step-through passive avoidance task analysis relative to control. It is filed as functional, organism-based. More on the design: dose 2.05 mg/kg. An outline of the steps:
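Mice received scopolamine (1 mg/kg in physiological saline, ip) 30 min before training, and test drug in 25% DMSO ip 20 min before training. Training came 2 h after habituation: the animal was placed in the lit compartment, and entry to the dark side triggered door closure and a 0.6 mA, 2 s footshock. Latency to enter the dark chamber was retested 48 h later with no drug. N = 9–11; means ± SEM; ANOVA with Tukey's post hoc test.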

In data set [14] the test system is Brain. Put plainly: Prodrug activation in mouse brain assessed as formation of fluoxetine at 15 mg/kg, ip after 120 mins by LC-MS/MS analysis. Format: organism-based. Further details: dose 15 mg/kg, route intraperitoneal. Conditions: in vivo, 2 h.
For data set [15], the system named is Plasma. The data set is described as follows: Prodrug activation in mouse plasma assessed as formation of fluoxetine at 15 mg/kg, ip after 120 mins by LC-MS/MS analysis. Further details: dose 15 mg/kg, route intraperitoneal. It is filed as organism-based. The conditions noted are these: in vivo, 2 h.
The subject of data set [16] is Mus musculus. Put plainly: Antiamnesic activity in scopolamine-induced C57BL/6 mouse assessed as aversive memory measuring increase in latency to enter dark area at 1.54 mg/kg, ip administered 20 mins prior training measured after 48 hrs by step-through passive avoidance task analysis relative to control. Format: functional, organism-based. Further details: dose 1.54 mg/kg. The essentials:
(§2)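 Mice trained 2 h after habituation. Scopolamine 1 mg/kg in saline given ip 30 min before training, test drug in 25% DMSO given ip 20 min before training. Footshock 0.6 mA for 2 s on entering the dark compartment, with the door closing. Latency to enter the dark chamber recorded 48 h after training, drug-free. N = 9–11. Means and SEMs; ANOVA with Tukey post hoc test.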

The test system of data set [17] is Rattus norvegicus. The data set is described as follows: Antidepressant activity in Sprague-Dawley rat assessed as increase in swimming time at 10 mg/kg, ip administered 1, 5 and 24 hrs prior test by forced swimming task analysis relative to control. More on the design: dose 10 mg/kg. It is filed as functional, organism-based. An outline of the steps:
(§3)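 Male Sprague-Dawley rats, 200–250 g, given a 15 min pre-swim in the water tank 24 h before testing. Drug or vehicle given ip at 24, 5 and 1 h before the test. The 5 min test was scored in 60 blocks of 5 s for struggle, swimming and immobility. Means and SEMs; ANOVA with Tukey post hoc test.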

Data set [18] relates to Mus musculus. Put plainly: Antiamnesic activity in scopolamine-induced C57BL/6 mouse assessed as aversive memory measuring increase in latency to enter dark area at 1 mg/kg, ip administered 20 mins prior training measured after 48 hrs by step-through passive avoidance task analysis relative to control. Format: functional, organism-based. Further details: dose 1 mg/kg. An outline of the steps:
as §2

Data set [19] has as its system Rattus norvegicus. The data set is described as follows: Antidepressant activity in Sprague-Dawley rat assessed as decrease in immobility time at 10 mg/kg, ip administered 1, 5 and 24 hrs prior test by forced swimming task analysis relative to control. It is filed as functional, organism-based. Further details: dose 10 mg/kg. An outline of the steps:
as §3

Data set [20] has as its system Rattus norvegicus. The data set is described as follows: Antidepressant activity in Sprague-Dawley rat assessed as change in struggle time at 10 mg/kg, ip administered 1, 5 and 24 hrs prior test by forced swimming task analysis relative to control. It is filed as functional, organism-based. Further details: dose 10 mg/kg. The essentials: as §3

Chain of Sodium-dependent serotonin transporter (Homo sapiens) (P31645 whole entry, looked up): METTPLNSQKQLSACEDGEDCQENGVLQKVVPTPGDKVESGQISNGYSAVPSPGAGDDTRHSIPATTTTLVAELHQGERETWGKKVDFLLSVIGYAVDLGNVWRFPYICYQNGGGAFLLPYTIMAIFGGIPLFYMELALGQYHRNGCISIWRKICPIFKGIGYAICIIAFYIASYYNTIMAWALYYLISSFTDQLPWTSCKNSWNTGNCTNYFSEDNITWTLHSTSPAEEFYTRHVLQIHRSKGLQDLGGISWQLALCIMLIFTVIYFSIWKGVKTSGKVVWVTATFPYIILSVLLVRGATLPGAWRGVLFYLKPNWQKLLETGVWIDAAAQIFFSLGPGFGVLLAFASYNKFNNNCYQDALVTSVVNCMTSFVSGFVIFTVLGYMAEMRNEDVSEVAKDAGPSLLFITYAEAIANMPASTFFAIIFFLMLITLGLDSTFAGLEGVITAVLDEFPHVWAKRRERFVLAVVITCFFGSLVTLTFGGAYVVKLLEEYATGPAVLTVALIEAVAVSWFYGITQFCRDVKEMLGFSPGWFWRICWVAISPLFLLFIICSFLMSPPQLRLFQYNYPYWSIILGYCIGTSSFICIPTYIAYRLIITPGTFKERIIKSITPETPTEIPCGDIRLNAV

Regarding `CN(CCC(Oc1ccc(C(F)(F)F)cc1)c1ccccc1)C(=O)SCCO[N+](=O)[O-]` (stereo unspecified), the Drug metabolism result with Brain [1] was “Active”; with Plasma [3], “Active”; in data set [7], “Active”; in data set [8], “Active”; in data set [9] it was 8.9 nM; in data set [11], “Active”. The Drug metabolism entry (in data set [12]; in the data set on Brain [14]; with Plasma [15]) was “Active” each time. The outcome in the data set with Rattus norvegicus [2], in the data set on Rattus norvegicus [4], in the data set with Rattus norvegicus [10] and in the data set with Mus musculus [13] was Active. Further, the Efficacy in data set [5] is under 15%. Further, the half-life at 200 µM in data set [6] is 1.67 h.

As to `CNCCC(Oc1ccc(C(F)(F)F)cc1)c1ccccc1` (stereo unspecified), the result in the data set on Mus musculus [16] was inactive.

For the molecule `Cc1ncsc1CCO[N+](=O)[O-]`, the result in the data set with Rattus norvegicus [17], in the data set on Mus musculus [18], in the data set on Rattus norvegicus [19] and with Rattus norvegicus [20] was Active.

The molecule `O=C(SCCO[N+](=O)[O-])N1CC[C@@H](c2ccc(F)cc2)[C@H](COc2ccc3c(c2)OCO3)C1` registered an Efficacy in data set [5] of under 15%.
